Laboratory results from ChEMBL document CHEMBL1144233 (Bioorg Med Chem Lett, 2008).
Values belong to the compound of their own block, whether it stands above or below them. Calls of active or inactive are those of the source. The calls are words filed in the database; no cut-off is given here.

Assays:
[1] = target: T1, Metabotropic glutamate receptor 4 (Homo sapiens, UniProt Q14833); experiment: Activity at human mGluR4 expressed in CHO cells assessed as fold potentiation of glutamate-induced calcium flux at 30 uM by fluorescence assay relative to control
Target sequence in this assay (Q14833 whole entry, looked up): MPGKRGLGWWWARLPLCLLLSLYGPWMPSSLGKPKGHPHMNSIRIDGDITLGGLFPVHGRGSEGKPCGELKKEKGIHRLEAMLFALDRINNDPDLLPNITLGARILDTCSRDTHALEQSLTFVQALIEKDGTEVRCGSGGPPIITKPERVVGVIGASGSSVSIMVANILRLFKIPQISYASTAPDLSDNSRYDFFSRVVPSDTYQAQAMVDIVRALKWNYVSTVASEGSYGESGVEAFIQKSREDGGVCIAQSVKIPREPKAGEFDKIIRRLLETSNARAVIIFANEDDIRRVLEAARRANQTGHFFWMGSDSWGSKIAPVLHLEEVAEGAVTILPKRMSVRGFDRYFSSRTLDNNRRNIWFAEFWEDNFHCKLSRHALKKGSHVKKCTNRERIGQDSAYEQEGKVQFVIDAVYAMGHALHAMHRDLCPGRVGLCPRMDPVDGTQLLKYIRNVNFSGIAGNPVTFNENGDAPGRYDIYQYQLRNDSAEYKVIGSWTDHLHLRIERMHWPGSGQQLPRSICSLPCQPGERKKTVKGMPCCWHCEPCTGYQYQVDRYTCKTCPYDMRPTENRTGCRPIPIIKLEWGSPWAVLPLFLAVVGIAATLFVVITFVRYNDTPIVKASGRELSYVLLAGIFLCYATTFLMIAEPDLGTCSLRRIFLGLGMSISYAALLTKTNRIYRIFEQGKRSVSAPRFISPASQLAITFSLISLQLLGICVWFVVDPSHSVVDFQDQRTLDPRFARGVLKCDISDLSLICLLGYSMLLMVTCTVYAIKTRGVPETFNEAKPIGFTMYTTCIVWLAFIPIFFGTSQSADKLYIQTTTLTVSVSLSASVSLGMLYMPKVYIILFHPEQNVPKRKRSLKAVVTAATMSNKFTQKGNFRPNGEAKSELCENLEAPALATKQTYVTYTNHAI

[2] = target: T1, Metabotropic glutamate receptor 4; experiment: Activity at human mGluR4 expressed in CHO coexpressing Gqi5 assessed as potentiation of calcium flux by fluorescence assay in absence of glutamate; type: functional
In short: (§1)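 CHO cells stably co-expressing human mGluR4 and chimeric Gqi5, plated 30,000 cells/well in assay medium (DMEM, 10% dialyzed FBS, 20 mM HEPES) and grown overnight at 37 °C, 5% CO₂. Loaded with 1 µM Fluo-4AM in HBSS/20 mM HEPES/2.5 mM probenecid for 45 min at 37 °C.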
Target sequence in this assay (Q14833 whole entry): as the sequence (Q14833 whole entry, looked up) above

[3] = target: Metabotropic glutamate receptor 1 (Rattus norvegicus, UniProt P23385); experiment: (§2) Antagonist activity at rat mGluR1 expressed in Syrian golden hamster BHK cells assessed as […] of glutamate-induced calcium flux by fluorescence assay; type: functional, cell-based
Chain of Metabotropic glutamate receptor 1 (P23385 whole entry): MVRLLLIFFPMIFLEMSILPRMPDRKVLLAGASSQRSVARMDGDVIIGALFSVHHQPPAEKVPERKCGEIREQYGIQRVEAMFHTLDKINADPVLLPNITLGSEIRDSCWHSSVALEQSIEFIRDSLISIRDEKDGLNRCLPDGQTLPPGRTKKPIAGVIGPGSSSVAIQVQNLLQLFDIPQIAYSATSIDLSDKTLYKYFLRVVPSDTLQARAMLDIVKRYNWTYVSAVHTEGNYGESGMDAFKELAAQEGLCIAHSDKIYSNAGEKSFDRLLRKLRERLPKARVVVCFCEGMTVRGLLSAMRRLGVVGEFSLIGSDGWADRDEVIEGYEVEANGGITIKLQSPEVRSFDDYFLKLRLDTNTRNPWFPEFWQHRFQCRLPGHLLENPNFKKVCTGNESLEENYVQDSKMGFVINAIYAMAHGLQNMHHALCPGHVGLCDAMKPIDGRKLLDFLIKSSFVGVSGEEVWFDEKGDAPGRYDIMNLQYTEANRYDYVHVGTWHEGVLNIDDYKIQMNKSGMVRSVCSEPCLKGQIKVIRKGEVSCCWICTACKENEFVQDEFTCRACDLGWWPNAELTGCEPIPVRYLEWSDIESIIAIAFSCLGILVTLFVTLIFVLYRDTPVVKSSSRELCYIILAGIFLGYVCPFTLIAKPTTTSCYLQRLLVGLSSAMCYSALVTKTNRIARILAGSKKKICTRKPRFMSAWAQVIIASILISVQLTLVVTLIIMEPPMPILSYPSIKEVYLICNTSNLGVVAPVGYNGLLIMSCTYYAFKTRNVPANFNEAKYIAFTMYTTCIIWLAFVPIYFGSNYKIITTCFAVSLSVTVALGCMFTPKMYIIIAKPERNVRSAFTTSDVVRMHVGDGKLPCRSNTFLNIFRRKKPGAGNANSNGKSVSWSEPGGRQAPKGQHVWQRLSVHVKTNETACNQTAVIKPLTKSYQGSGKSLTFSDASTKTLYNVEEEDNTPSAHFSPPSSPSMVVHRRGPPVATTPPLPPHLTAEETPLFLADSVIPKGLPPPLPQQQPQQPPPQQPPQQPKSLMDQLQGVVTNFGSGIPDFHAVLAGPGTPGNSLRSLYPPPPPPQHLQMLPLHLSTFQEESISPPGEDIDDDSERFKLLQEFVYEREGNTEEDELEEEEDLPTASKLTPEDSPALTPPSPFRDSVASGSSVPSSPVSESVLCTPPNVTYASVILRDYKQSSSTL

[4] = target: T1, Metabotropic glutamate receptor 4; experiment: Activity at human mGluR4 expressed in CHO coexpressing Gqi5 assessed as potentiation of glutamate-induced calcium flux by fluorescence assay; type: functional
In short: as §1
Target sequence in this assay (Q14833 whole entry): as the sequence (Q14833 whole entry, looked up) above

[5] = target: Metabotropic glutamate receptor 1 (Rattus norvegicus) (UniProt P23385); experiment: as §2; type: functional, cell-based; design: scale not given: the % may be the effect or the level left
Chain of Metabotropic glutamate receptor 1 (Rattus norvegicus) (P23385 19-1199 limits assumed): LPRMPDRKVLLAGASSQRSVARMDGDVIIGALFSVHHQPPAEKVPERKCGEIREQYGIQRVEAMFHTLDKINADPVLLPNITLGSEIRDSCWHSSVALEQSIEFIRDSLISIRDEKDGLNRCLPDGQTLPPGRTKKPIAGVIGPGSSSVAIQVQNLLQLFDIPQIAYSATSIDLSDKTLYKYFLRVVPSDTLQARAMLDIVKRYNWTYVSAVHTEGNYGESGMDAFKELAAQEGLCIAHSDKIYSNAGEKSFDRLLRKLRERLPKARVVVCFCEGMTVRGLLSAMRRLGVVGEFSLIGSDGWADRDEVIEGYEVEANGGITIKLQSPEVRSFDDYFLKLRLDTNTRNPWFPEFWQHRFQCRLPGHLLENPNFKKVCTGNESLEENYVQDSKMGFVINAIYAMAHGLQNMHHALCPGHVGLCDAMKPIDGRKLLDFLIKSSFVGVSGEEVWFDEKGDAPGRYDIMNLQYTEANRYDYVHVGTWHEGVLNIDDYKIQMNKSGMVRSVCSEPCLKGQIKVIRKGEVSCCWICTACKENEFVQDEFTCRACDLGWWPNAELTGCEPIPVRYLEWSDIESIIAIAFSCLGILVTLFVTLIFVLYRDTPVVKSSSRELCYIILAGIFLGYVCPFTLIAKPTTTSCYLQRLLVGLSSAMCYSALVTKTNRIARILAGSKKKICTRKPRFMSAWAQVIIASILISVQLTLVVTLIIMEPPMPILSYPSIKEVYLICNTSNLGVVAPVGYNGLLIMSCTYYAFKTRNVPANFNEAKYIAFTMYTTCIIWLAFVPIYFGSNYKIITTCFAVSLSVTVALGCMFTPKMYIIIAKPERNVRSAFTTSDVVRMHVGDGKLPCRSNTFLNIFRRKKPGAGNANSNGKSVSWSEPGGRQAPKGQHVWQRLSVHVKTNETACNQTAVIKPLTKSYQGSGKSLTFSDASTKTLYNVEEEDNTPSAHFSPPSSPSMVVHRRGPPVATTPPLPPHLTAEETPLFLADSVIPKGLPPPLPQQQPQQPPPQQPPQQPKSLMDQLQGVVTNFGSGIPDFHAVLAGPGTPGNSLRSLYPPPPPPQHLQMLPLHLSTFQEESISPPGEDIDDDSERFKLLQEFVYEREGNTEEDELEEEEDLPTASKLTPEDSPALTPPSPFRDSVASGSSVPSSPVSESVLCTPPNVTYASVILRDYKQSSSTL

SMILES: Cc1ccc(-n2ncc3c(N4CC(C)OC(C)C4)ncnc32)c(C)c1 (centres undefined)
fold change (FC) [1]: 3.5

SMILES: O=C(Nc1ccccc1)[C@]12C[C@H]1/C(=N\O)c1ccccc1O2
Activity [5]: 30%

SMILES: CC1CCCN(c2ncnc3c2cnn3-c2ccccc2Cl)C1 (centres undefined)
fold change (FC) [1]: 2.7

More lines, now with the values ahead:

fold change (FC) [1]: 9.9
SMILES: Cc1ccc(-n2ncc3c(N4CCCC(C(F)(F)F)C4)ncnc32)c(C)c1 (centres undefined)

fold change (FC) [1]: 11.8 | Activity [2]: inactive | IC50 [3]: 2.6 µM | EC50 [4]: 4.6 µM
SMILES: Cc1ccc(-n2ncc3c(N4CCCC(C)C4)ncnc32)c(C)c1 (centres undefined)

fold change (FC) [1]: 2.4
SMILES: Cc1ccc(-n2ncc3c(N4CCC(n5c(=O)[nH]c6ccccc65)CC4)ncnc32)c(C)c1
